In PubChem BioAssay AID493238 (Broad Institute, 2011):
The source made the active and inactive calls.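 The calls were made as follows: active = VEGF mRNA rise whose fitted curve reaches 40% activation within the highest concentration tested on that sample; inactive = the rest, including effects opposite to expected.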

Each compound was assayed on U2OS VEGF mRNA induction, RT-PCR (assay: activators raising VEGF transcript levels – cell-based, U2OS, RT-PCR, dry powder, set 2, orthogonal assay for HIF pathway activator project, dose response (AID 493238)).
Method in brief: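 Test system: human U2OS osteosarcoma cells, endogenous VEGF-A mRNA / Quantity: 2,000 cells/well / Times: 24 h pre-growth at 37 °C, 24 h compound treatment / Signal: TaqMan RT-qPCR, VEGF-A (FAM) with beta-actin (VIC) / Control set: DMSO as negative control / Replication: duplicates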
With COc1cccc(CNc2nc(-c3ccccn3)nnc2-c2ccccc2)c1 the AC40 was 1.78 µM. In the case of O=C(NCCCO)c1cc(-c2ccccc2)on1, the AC40 is reported as 11.5 µM. In the case of CN(C)c1nc(-c2ccccn2)nnc1-c1ccccc1, the AC40 is reported as 8.23 µM. In the case of C=CCNc1nc(-c2ccccn2)nnc1-c1ccccc1, the AC40 is reported as 4.47 µM. Work on Clc1cccc(CNc2nc(-c3ccccn3)nnc2-c2ccccc2)c1 yielded an AC40 of 0.87 µM. Compound Oc1ccc(CNC2Cc3ccccc3C2)c2cccnc12 has an AC40 of 10.7 µM. Cc1ccc(CNc2nc(-c3ccccn3)nnc2-c2ccccc2)cc1 gave an AC40 of 0.892 µM. Work on c1ccc(-c2nnc(-c3ccccn3)nc2Nc2cnc3ccccc3n2)cc1 yielded an AC40 of 1.1 µM. COc1ccc(CNc2nc(-c3ccccn3)nnc2-c2ccccc2)cc1 gave an AC40 of 1.92 µM. In the case of Cc1cccc(CNc2nc(-c3ccccn3)nnc2-c2ccccc2)c1, the AC40 is reported as 1.45 µM. c1ccc(CCNc2nc(-c3ccccn3)nnc2-c2ccccc2)cc1 gave an AC40 of 4.92 µM. Compound OCC1CCN(c2nc(-c3ccccn3)nnc2-c2ccccc2)CC1 has an AC40 of 10.5 µM. C[C@@H](Nc1nc(-c2ccccn2)nnc1-c1ccccc1)c1ccccc1 gave an AC40 of 2.22 µM. O=C(NCCCn1ccnc1)c1cc(-c2ccccc2)on1 was tested, and the AC40 was 10.7 µM. N#CC1(c2ccccc2)CCN(Cc2ccc(O)c3ncccc23)CC1 gave an AC40 of 28.3 µM. In the case of O=C(Nc1ncc2ccccc2n1)c1cc(-c2ccccc2)on1, the AC40 is reported as 36.2 µM. c1ccc(-c2nnc(-c3ccccn3)nc2NCC2CCOCC2)cc1 gave an AC40 of 7.58 µM. O=C(NCCN1CCOCC1)c1cc(-c2ccccc2)on1 gave an AC40 of 28.8 µM. c1ccc(-c2nnc(-c3ccccn3)nc2NCC2CCCCC2)cc1 was tested, and the AC40 was 1.3 µM. Work on c1ccc(-c2cnc(Nc3nc(-c4ccccn4)nnc3-c3ccccc3)s2)cc1 yielded an AC40 of 0.4 µM. Compound CCCCNC(=O)c1cc(-c2ccccc2)on1 has an AC40 of 14.6 µM. c1ccc(-c2nnc(-c3ccccn3)nc2NCCc2ccccn2)cc1 gave an AC40 of 5.54 µM. Work on C[C@@H](Nc1nc(-c2ccccn2)nnc1-c1ccccc1)C1CCCCC1 yielded an AC40 of 0.571 µM. Cc1cccc(Nc2nc(-c3ccccn3)nnc2-c2ccccc2)n1 showed an AC40 of 2.98 µM. Work on CC(Nc1nc(-c2ccccn2)nnc1-c1ccccc1)c1ccccc1 (stereo not drawn) yielded an AC40 of 1.37 µM. For c1ccc(-c2nnc(Nc3nc(-c4ccccn4)nnc3-c3ccccc3)s2)cc1, the AC40 was 1.3 µM. Work on Cc1ccccc1CNc1nc(-c2ccccn2)nnc1-c1ccccc1 yielded an AC40 of 1.02 µM. In the case of Oc1ccc(CN2CCC3CCCCC3C2)c2cccnc12 (stereo not drawn), the AC40 is reported as 3.2 µM. For CN1CCN(c2nc(-c3ccccn3)nnc2-c2ccccc2)CC1, the AC40 was 5.95 µM. In the case of c1ccc(-c2nnc(-c3ccccn3)nc2NCC2CC2)cc1, the AC40 is reported as 2.4 µM. With O=C(Nc1cn2ccccc2n1)c1cc(-c2ccccc2)on1 the AC40 was 18.6 µM. O=C(NCC1CC1)c1cc(-c2ccccc2)on1 showed an AC40 of 17.2 µM. CC1CN(Cc2ccc(O)c3ncccc23)CC(C)O1 (stereo not drawn) was tested, and the AC40 was 9.15 µM. With c1ccc(-c2nnc(-c3ccccn3)nc2N2CCC(C3CCCCC3)C2)cc1 (stereo not drawn) the AC40 was 0.843 µM. In the case of O=C(NC1CCc2ccccc2C1)c1cc(-c2ccccc2)on1 (stereo not drawn), the AC40 is reported as > 38 µM (inactive). Oc1ccc(CN2CCC(Cc3ccccc3)CC2)c2cccnc12 gave an AC40 of 6.76 µM. With Cc1ccc(Nc2nc(-c3ccccn3)nnc2-c2ccccc2)cn1 the AC40 was 6.12 µM. Compound Oc1ccc(CNC2CCc3ccccc32)c2cccnc12 (stereo not drawn) has an AC40 of 35.1 µM. With c1ccc(-c2nnc(-c3ccccn3)nc2NCc2cccnc2)cc1 the AC40 was 2.84 µM. Work on c1ccc(-c2nnc(-c3ccccn3)nc2NCCN2CCOCC2)cc1 yielded an AC40 of 8.15 µM. In the case of Cn1c(-c2ccccc2)cnc1Nc1nc(-c2ccccn2)nnc1-c1ccccc1, the AC40 is reported as 3.33 µM. c1ccc(-c2nnc(-c3ccccn3)nc2NCCCN2CCOCC2)cc1 gave an AC40 of 6.5 µM. c1ccc(-c2nnc(-c3ccccn3)nc2N2CCC(c3ccccc3)C2)cc1 (stereo not drawn) gave an AC40 of 1.52 µM.
